pIC50: −log10 of the molar value.

The values that follow come from ChEMBL document CHEMBL3774303, “Discovery of novel pyrrolo[2,3-b]pyridine derivatives bearing 1,2,3-triazole moiety as c-Met kinase inhibitors” (Bioorg Med Chem Lett, 2016).

The subject of one assay is HT-29. The assay can be described thus: Cytotoxicity against human HT-29 cells assessed as reduction in cell growth after 72 hrs by MTT assay. To be noted: HT-29, 72 h.
Another assay has as its system A549. The assay can be described thus: Cytotoxicity against human A549 cells assessed as reduction in cell growth after 72 hrs by MTT assay. To be noted: A549, 72 h. On the technique in general: Formazan colour is commonly taken as a measure of viable cells.
Another assay relates to MCF7. The assay can be described thus: Cytotoxicity against human MCF7 cells assessed as reduction in cell growth after 72 hrs by MTT assay. The class given is functional, cell-based. To be noted: MCF7, 72 h. Put shortly: (§1)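 Cells grown in MEM with 10% FBS were seeded at about 4 × 10³ cells/well and held 24 h at 37 °C in 5% CO₂. Compounds were then added and cells cultured 72 h. IC50 is the average of triplicate determinations.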

Assay [1] can be described thus: Cytotoxicity against human PC3 cells assessed as reduction in cell growth after 72 hrs by MTT assay. The class given is functional, cell-based. To be noted: PC-3, 72 h. Summed up:
as §1

Assay [2] deals with Hepatocyte growth factor receptor (Homo sapiens, UniProt P08581). The assay can be described thus: Inhibition of cMet (unknown origin) using poly (Glu, Tyr) 4:1 as substrate after 30 mins by HTRF assay. In general terms: TR-FRET usually uses a lanthanide donor and a delayed reading to cut background.
Hepatocyte growth factor receptor, sequence (P08581 whole entry): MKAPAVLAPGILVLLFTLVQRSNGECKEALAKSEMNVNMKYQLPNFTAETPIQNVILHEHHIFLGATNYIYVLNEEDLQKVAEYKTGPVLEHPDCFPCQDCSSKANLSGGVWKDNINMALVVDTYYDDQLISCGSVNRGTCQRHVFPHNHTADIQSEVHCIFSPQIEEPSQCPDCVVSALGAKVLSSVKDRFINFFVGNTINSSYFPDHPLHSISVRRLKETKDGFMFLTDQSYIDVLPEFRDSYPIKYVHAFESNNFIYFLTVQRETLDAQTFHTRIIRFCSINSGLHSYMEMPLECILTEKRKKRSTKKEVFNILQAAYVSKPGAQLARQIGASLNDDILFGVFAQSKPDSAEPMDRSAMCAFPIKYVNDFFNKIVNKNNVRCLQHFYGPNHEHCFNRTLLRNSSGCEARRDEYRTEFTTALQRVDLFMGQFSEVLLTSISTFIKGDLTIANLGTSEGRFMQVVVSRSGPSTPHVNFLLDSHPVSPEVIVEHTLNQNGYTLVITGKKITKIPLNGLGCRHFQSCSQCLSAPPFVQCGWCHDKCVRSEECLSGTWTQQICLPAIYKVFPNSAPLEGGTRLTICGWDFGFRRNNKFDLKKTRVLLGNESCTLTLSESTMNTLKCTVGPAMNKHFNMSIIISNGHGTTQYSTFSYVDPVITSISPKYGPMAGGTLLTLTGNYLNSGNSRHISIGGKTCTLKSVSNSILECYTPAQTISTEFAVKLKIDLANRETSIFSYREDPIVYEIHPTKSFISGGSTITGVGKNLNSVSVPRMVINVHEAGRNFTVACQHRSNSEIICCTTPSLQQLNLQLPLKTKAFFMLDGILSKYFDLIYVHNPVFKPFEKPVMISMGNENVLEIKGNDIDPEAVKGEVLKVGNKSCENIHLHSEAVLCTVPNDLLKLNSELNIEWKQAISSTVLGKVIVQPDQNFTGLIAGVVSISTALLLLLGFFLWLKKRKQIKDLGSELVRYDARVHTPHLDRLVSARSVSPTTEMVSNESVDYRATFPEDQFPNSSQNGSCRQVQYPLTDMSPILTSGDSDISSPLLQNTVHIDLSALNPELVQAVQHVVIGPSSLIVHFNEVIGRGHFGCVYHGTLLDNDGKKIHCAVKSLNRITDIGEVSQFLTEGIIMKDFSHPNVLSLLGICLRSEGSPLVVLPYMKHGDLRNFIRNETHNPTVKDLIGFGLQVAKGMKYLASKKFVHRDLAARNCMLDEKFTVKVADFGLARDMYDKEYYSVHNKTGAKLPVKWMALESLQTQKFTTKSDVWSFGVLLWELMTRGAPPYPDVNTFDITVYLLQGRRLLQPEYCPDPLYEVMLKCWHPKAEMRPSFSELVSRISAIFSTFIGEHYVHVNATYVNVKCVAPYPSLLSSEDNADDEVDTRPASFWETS
Assay [3] deals with T1, Receptor-type tyrosine-protein kinase FLT3 (Homo sapiens, UniProt P36888).
T1 sequence (P36888 whole entry): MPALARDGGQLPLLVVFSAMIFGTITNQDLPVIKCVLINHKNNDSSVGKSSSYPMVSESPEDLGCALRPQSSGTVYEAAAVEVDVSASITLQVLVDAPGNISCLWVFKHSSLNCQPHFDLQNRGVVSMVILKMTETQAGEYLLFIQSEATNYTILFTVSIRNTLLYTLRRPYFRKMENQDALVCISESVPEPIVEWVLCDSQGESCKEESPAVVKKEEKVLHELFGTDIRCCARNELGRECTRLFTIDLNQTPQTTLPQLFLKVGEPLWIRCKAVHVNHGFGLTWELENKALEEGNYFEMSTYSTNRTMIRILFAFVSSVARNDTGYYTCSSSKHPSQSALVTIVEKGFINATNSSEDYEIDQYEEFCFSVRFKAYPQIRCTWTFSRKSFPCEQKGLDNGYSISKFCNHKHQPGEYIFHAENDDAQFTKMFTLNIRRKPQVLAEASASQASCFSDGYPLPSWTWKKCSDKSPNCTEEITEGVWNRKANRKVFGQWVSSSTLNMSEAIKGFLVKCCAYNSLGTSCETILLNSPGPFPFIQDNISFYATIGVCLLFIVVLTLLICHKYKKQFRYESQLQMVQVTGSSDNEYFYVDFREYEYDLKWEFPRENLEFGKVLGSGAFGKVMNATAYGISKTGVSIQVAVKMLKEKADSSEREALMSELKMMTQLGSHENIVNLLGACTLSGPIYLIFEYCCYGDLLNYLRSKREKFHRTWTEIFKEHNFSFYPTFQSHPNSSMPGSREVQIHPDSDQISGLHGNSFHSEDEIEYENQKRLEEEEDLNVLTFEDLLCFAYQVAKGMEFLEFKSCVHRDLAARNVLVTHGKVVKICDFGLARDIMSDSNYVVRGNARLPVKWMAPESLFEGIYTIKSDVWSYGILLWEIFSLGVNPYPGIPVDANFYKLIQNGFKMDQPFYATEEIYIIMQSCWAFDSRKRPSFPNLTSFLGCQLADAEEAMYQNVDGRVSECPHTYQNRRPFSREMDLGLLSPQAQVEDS
The assay can be described thus: Inhibition of FLT3 (unknown origin) using poly (Glu, Tyr) 4:1 as substrate after 30 mins by HTRF assay. Put shortly: (§2)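 HTRF tyrosine-kinase assay with purified enzyme on preloaded poly(Glu,Tyr) 4:1 substrate (20 μg/mL). ATP was added from a 10 mM solution in HEPES buffer (50 mM, pH 7.0, with Mg²⁺, Mn²⁺, DTT, 0.1% NaN₃), and compounds in 1% DMSO.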

For assay [4], the target named is Platelet-derived growth factor receptor beta (Homo sapiens, UniProt P09619). The assay can be described thus: Inhibition of PDGFRbeta (unknown origin) using poly (Glu, Tyr) 4:1 as substrate after 30 mins by HTRF assay. Put shortly: as §2
Platelet-derived growth factor receptor beta, sequence (P09619 whole entry): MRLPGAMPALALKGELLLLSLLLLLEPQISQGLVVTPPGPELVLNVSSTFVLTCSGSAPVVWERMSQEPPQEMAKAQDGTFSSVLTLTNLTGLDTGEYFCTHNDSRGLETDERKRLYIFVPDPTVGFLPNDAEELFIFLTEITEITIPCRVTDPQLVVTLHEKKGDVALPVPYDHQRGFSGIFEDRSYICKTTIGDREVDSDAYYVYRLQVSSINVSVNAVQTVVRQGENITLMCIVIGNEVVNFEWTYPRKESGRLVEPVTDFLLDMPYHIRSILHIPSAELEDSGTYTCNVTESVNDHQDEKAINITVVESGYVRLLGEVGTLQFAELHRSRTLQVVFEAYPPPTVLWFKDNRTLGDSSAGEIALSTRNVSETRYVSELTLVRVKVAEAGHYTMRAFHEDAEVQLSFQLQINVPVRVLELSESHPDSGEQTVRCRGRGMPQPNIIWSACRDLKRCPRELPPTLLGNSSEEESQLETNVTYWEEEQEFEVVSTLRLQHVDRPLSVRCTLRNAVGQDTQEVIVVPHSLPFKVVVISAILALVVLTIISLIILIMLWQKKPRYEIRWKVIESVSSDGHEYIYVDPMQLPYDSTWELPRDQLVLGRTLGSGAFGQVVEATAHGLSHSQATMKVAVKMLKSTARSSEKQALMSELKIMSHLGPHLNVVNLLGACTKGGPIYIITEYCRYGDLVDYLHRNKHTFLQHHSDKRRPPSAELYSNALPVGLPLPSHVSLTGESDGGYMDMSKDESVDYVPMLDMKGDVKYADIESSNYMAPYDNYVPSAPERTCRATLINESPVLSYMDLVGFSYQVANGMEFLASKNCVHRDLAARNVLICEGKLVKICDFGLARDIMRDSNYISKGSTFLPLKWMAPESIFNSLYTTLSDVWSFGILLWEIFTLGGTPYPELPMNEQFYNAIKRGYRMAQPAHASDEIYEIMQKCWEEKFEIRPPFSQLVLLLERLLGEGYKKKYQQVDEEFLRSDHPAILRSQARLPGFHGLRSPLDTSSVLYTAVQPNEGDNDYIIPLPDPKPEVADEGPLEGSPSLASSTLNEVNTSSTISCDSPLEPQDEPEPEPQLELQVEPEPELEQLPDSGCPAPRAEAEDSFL
The target of assay [5] is Vascular endothelial growth factor receptor 2 (Homo sapiens, UniProt P35968). The assay can be described thus: Inhibition of KDR (unknown origin) using poly (Glu, Tyr) 4:1 as substrate after 30 mins by HTRF assay. Summed up: as §2
Vascular endothelial growth factor receptor 2, sequence (P35968 whole entry): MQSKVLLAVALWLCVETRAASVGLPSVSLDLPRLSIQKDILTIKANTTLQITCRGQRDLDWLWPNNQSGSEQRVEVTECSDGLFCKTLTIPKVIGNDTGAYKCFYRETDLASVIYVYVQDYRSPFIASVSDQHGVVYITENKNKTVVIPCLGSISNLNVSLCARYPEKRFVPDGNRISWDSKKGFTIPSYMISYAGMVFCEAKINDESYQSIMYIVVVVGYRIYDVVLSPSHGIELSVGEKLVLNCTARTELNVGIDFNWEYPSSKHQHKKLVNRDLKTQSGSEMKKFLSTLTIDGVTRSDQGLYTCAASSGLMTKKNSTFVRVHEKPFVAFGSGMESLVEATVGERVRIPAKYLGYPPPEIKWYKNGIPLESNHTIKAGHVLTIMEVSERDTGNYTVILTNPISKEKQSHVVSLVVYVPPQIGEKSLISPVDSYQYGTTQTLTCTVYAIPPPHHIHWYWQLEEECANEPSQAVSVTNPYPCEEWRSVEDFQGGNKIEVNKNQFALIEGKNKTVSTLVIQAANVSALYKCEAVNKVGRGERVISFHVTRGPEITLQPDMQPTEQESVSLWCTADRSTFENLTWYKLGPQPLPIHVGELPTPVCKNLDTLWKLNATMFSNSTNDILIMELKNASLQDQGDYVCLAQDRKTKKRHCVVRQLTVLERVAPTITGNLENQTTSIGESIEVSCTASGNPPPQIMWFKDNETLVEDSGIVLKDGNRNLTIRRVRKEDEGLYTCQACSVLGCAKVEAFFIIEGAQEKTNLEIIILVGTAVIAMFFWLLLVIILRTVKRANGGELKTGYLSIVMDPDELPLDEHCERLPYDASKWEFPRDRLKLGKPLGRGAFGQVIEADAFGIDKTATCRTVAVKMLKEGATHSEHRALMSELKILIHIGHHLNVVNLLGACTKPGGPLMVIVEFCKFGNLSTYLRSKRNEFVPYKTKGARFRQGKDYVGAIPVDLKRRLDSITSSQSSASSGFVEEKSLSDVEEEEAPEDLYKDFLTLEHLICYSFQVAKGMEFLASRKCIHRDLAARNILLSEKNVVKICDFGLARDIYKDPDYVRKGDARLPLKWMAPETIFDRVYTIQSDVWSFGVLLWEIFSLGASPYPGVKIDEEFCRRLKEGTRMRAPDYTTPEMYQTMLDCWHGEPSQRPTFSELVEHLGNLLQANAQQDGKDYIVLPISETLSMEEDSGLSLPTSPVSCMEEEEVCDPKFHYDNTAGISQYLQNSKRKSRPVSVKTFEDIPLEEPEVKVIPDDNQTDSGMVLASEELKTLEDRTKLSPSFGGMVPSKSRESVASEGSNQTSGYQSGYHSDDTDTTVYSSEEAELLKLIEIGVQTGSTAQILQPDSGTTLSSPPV
In assay [6] the target is Mast/stem cell growth factor receptor Kit (Homo sapiens, UniProt P10721). The assay can be described thus: Inhibition of cKit (unknown origin) using poly (Glu, Tyr) 4:1 as substrate after 30 mins by HTRF assay. Summed up:
as §2

Mast/stem cell growth factor receptor Kit, sequence (P10721 whole entry): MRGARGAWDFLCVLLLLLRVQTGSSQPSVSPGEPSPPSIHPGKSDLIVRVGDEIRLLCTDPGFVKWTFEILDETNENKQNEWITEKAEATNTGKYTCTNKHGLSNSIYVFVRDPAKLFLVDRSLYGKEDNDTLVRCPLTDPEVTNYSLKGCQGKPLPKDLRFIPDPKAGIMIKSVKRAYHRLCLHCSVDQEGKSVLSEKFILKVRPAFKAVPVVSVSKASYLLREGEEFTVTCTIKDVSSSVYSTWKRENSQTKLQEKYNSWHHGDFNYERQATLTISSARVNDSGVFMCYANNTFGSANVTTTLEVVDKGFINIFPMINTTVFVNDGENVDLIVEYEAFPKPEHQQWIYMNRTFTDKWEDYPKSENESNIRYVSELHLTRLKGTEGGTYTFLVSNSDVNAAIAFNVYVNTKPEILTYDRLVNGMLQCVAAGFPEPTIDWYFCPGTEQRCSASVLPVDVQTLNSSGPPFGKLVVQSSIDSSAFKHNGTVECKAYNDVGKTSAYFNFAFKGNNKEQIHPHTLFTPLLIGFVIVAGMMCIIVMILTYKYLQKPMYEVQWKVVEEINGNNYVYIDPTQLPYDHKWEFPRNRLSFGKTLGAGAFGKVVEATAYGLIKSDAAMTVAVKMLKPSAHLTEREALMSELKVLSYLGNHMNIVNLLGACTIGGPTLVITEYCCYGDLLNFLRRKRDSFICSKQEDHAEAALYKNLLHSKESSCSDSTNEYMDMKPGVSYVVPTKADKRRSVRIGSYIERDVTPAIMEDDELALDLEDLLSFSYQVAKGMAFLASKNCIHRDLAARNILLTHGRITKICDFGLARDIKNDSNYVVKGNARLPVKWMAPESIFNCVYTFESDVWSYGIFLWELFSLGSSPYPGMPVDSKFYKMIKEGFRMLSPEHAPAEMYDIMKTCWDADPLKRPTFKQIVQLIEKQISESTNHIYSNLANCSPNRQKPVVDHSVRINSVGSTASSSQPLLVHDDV

For the compound `O=C(Nc1ccc(Oc2ccnc3[nH]ccc23)cc1)c1nnn(-c2ccc(F)c(Cl)c2)c1C(F)(F)F`, the pIC50 in the assay on HT-29 is 5.99; with A549, 5.95.

On to `Cc1c(C(=O)Nc2ccc(Oc3ccnc4[nH]ccc34)cc2)nnn1-c1ccc(F)c(Cl)c1`, for which the negative-log IC50 (pIC50) was 5.66 in the assay with HT-29, 6.01 with A549, 5.20 in the assay on MCF7 and 4.90 in assay [1].

Take `COc1ccc(-n2nnc(C(=O)Nc3ccc(Oc4ccnc5[nH]ccc45)cc3)c2C)cc1`: the values for the pIC50 in the assay with HT-29 and with A549 were 5.94 and 5.62, respectively.

Take `O=C(Nc1ccc(Oc2ccnc3[nH]ccc23)cc1)c1nnn(-c2ccccc2F)c1C(F)(F)F`: the negative-log IC50 (pIC50) was 6.92 with HT-29, 6.68 in the assay with A549, 6.54 in the assay with MCF7 and 5.43 in assay [1].

In the case of `Cc1c(C(=O)Nc2ccc(Oc3ccnc4[nH]ccc34)c(F)c2)nnn1-c1ccccc1`, the pIC50 with HT-29 is 6.54; in the assay with A549 it was 6.44; in the assay with MCF7, 6.46; in assay [1], 5.63.

On to `COc1ccc(-n2nnc(C(=O)Nc3ccc(Oc4ccnc5[nH]ccc45)c(F)c3)c2C)cc1`, for which the results for the pIC50 with HT-29 and with A549 were 6.23 and 6.15, respectively.

`Cc1c(C(=O)Nc2ccc(Oc3ccnc4[nH]ccc34)cc2)nnn1-c1ccccc1`: the negative logarithm of the IC50 (pIC50) in the assay with HT-29 was 6.46; in the assay with A549, 6.38; in the assay on MCF7 it was 6.49; in assay [1] it was 5.14.

For the compound `Cc1c(C(=O)Nc2ccc(Oc3ccnc4[nH]ccc34)cc2)nnn1-c1ccc(F)c(F)c1`, the negative logarithm of the IC50 (pIC50) in the assay on HT-29 is 5.97; with A549 it was 5.65.

For `COc1ccc(-n2nnc(C(=O)Nc3ccc(Oc4ccnc5[nH]ccc45)c(F)c3)c2C(F)(F)F)cc1`, the pIC50 in the assay on HT-29 was 6.54; in the assay with A549 it was 6.44; with MCF7 it was 6.29; in [1] it was 5.73.

Take `Cc1c(C(=O)Nc2ccc(Oc3ccnc4[nH]ccc34)c(F)c2)nnn1-c1ccccc1F`: the negative-log IC50 (pIC50) in the assay with HT-29 was 6.74; in the assay with A549 it was 6.41; with MCF7, 6.38; in [1], 5.49.

On to `O=C(Nc1ccc(Oc2ccnc3[nH]ccc23)c(F)c1)c1nnn(-c2ccc(Cl)c(C(F)(F)F)c2)c1C(F)(F)F`, for which the pIC50 was 5.98 in the assay with HT-29 and 5.89 in the assay on A549.

Regarding `O=C(Nc1ccc(Oc2ccnc3[nH]ccc23)cc1)c1nnn(-c2ccccc2)c1C(F)(F)F`, the negative logarithm of the IC50 (pIC50) with HT-29 is 6.72; with A549, 6.54; in the assay on MCF7, 6.59; in [1], 5.45.

As to `Cc1c(C(=O)Nc2ccc(Oc3ccnc4[nH]ccc34)c(F)c2)nnn1-c1ccc(F)c(Cl)c1`, the pIC50 with HT-29 was 5.97; with A549 it was 6.14.

For `Cc1c(C(=O)Nc2ccc(Oc3ccnc4[nH]ccc34)c(F)c2)nnn1-c1ccc(F)c(F)c1`, the pIC50 was 6.21 in the assay with HT-29, 6.24 with A549, 6.09 in the assay with MCF7 and 5.18 in [1].

As to `O=C(Nc1ccc(Oc2ccnc3[nH]ccc23)c(F)c1)c1nnn(-c2ccc(F)cc2)c1C(F)(F)F`, the negative logarithm of the IC50 (pIC50) in [2] is 8.77; in the assay with HT-29, 7.54; in the assay on A549 it was 7.09; in the assay with MCF7, 6.96; in assay [1], 5.82; in assay [3], 8.69. For the same compound, the pIC50 is 8.34 in assay [4], 7.06 in assay [5] and 6.49 in assay [6].

Take `O=C(Nc1ccc(Oc2ccnc3[nH]ccc23)c(F)c1)c1nnn(-c2ccccc2F)c1C(F)(F)F`: the pIC50 was 7.14 in the assay on HT-29, 6.72 in the assay with A549, 6.55 in the assay with MCF7 and 5.67 in assay [1].

Take `O=C(Nc1ccc(Oc2ccnc3[nH]ccc23)cc1)c1nnn(-c2ccc(F)c(F)c2)c1C(F)(F)F`: the pIC50 was 6.28 in the assay with HT-29, 6.10 with A549, 6.16 in the assay with MCF7 and 5.14 in assay [1].

Turning to `Cc1c(C(=O)Nc2ccc(Oc3ccnc4[nH]ccc34)c(F)c2)nnn1-c1ccc(F)cc1`, the negative-log IC50 (pIC50) in the assay with HT-29 was 6.92; in the assay on A549, 6.82; in the assay with MCF7, 6.77; in assay [1], 5.36.

Regarding `Cc1c(C(=O)Nc2ccc(Oc3ccnc4[nH]ccc34)cc2)nnn1-c1ccc(Cl)c(C(F)(F)F)c1`, the pIC50 is 5.48 with HT-29, 5.55 with A549, 5.08 in the assay with MCF7 and 4.96 in assay [1].

Turning to `O=C(Nc1ccc(Oc2ccnc3[nH]ccc23)cc1)c1nnn(-c2ccc(Cl)c(C(F)(F)F)c2)c1C(F)(F)F`, the figures for the pIC50 with HT-29 and in the assay on A549 were 5.82 and 5.63, respectively.

On to `Cc1c(C(=O)Nc2ccc(Oc3ccnc4[nH]ccc34)cc2)nnn1-c1ccc(F)cc1`, for which the pIC50 was 6.74 in the assay on HT-29, 6.66 in the assay on A549, 6.41 with MCF7 and 5.46 in [1].

As for `Cc1c(C(=O)Nc2ccc(Oc3ccnc4[nH]ccc34)cc2)nnn1-c1ccccc1F`, the pIC50 in the assay on HT-29 was 6.44; in the assay with A549, 6.49; with MCF7, 6.55; in [1] it was 5.46.

As to `Cc1c(C(=O)Nc2ccc(Oc3ccnc4[nH]ccc34)c(F)c2)nnn1-c1ccc(Cl)c(C(F)(F)F)c1`, the pIC50 with HT-29 was 5.95; with A549 it was 5.63.

Turning to `O=C(Nc1ccc(Oc2ccnc3[nH]ccc23)c(F)c1)c1nnn(-c2ccc(F)c(F)c2)c1C(F)(F)F`, the negative logarithm of the IC50 (pIC50) in the assay on HT-29 was 6.49; in the assay with A549, 6.46; in the assay on MCF7, 6.23; in assay [1], 5.61.

As to `O=C(Nc1ccc(Oc2ccnc3[nH]ccc23)c(F)c1)c1nnn(-c2ccccc2)c1C(F)(F)F`, the negative-log IC50 (pIC50) is 7.04 in the assay with HT-29, 6.66 in the assay with A549, 5.94 in the assay on MCF7 and 5.63 in [1].

Take `COc1ccc(-n2nnc(C(=O)Nc3ccc(Oc4ccnc5[nH]ccc45)cc3)c2C(F)(F)F)cc1`: the pIC50 in the assay with HT-29 is 6.54; with A549, 6.34; in the assay on MCF7 it was 6.24; in [1] it was 5.31.

With `O=C(Nc1ccc(Oc2ccnc3[nH]ccc23)cc1)c1nnn(-c2ccc(F)cc2)c1C(F)(F)F`, the pIC50 in the assay with HT-29 was 7.03; in the assay on A549 it was 6.74; in the assay on MCF7 it was 6.68; in [1] it was 5.55.

As for `O=C(Nc1ccc(Oc2ccnc3[nH]ccc23)c(F)c1)c1nnn(-c2ccc(F)c(Cl)c2)c1C(F)(F)F`, the pIC50 in the assay on HT-29 was 6.20; in the assay on A549 it was 6.09.

As a reminder, the pIC50 is the negative decadic logarithm of the IC50, by convention in mol/L.
